# Experimental data published in ChEMBL document CHEMBL4396871, “Leveraging a Low-Affinity Diazaspiro Orthosteric Fragment to Reduce Dopamine D3 Receptor (D3R) Ligand Promiscuity across Highly Conserved Aminergic G-Protein-Coupled Receptors (GPCRs)” (J Med Chem, 2019).
# Assays:
# Histamine H2 receptor = Histamine H2 receptor (Homo sapiens, UniProt P25021); assay: Displacement of [125I]-Iodo-aminopotentidine from human histamine H2 receptor expressed in stable HEK cells after 90 mins by microbeta scintillation counting method; type: cell-based
# Chain of Histamine H2 receptor (P25021 whole entry): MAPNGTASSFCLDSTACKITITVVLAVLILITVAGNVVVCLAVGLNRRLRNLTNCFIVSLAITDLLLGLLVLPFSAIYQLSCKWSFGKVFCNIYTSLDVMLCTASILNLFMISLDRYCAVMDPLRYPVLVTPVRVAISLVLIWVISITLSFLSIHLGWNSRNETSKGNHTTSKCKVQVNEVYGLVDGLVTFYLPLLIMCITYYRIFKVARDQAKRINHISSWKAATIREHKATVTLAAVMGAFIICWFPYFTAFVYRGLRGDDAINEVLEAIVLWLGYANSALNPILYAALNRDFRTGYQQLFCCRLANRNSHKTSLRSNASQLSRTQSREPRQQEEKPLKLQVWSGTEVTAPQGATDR
# D(1A) dopamine receptor = D(1A) dopamine receptor (Homo sapiens, UniProt P21728); assay: Agonist activity at recombinant human D1 receptor expressed in CHOK1 cells assessed as induction of beta arrestin2 recruitment measured after 30 mins by coelenterazine-based beta-galactosidase reporter gene assay; type: cell-based
# Chain of D(1A) dopamine receptor (P21728 whole entry): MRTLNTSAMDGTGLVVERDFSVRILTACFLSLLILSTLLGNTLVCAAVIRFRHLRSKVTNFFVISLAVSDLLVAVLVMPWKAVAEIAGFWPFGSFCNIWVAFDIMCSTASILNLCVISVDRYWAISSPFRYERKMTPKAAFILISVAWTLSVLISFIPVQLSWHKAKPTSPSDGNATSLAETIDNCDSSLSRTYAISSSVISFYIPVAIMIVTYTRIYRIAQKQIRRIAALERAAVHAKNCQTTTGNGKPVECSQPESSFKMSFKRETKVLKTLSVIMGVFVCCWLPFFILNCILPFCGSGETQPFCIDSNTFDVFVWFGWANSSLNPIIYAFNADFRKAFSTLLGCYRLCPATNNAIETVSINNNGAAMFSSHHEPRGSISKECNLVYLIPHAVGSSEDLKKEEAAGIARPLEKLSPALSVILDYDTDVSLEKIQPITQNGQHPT
# D(3) dopamine receptor [1] = biological target: T1, D(3) dopamine receptor (Homo sapiens, UniProt P35462); assay: Displacement of [3H]N-methylspiperone from D3 receptor (unknown origin) measured after 90 mins by microbeta scintillation counting method relative to control
# T1 sequence (P35462 whole entry): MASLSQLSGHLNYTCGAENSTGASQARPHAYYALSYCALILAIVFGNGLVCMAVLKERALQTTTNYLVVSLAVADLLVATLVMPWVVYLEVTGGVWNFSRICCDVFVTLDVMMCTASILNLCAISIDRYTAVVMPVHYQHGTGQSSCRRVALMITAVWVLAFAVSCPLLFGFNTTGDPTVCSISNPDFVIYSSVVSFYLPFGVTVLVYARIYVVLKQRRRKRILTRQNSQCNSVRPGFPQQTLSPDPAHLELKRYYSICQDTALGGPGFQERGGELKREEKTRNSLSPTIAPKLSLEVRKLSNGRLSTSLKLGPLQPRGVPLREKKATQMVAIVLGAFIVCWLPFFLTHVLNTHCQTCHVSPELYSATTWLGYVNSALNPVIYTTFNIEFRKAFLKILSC
# Histamine H1 receptor = Histamine H1 receptor (Homo sapiens, UniProt P35367); assay: Displacement of [3H]-pyrilamine from recombinant human H1 receptor stably expressed in HEK cell membranes measured after 90 mins by microbeta scintillation counting method
# Chain of Histamine H1 receptor (P35367 whole entry): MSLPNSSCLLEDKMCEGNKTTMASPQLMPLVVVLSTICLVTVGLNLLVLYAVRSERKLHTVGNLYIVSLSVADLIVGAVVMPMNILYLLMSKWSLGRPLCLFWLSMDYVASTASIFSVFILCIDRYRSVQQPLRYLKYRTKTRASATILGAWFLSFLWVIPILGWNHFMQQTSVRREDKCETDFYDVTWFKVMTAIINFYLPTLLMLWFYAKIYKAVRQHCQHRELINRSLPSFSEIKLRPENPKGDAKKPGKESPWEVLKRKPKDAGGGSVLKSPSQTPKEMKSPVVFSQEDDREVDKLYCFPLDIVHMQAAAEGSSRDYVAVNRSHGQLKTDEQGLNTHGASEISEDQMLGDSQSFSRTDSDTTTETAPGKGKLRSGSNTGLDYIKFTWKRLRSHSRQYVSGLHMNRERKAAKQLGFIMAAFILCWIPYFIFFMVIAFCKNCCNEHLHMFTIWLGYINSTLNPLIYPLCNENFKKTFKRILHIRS
# [2] = biological target: Neuronal acetylcholine receptor; alpha3/beta2 (Homo sapiens) (UniProt P17787+P32297); assay: Displacement of [3H]-epibatidine from recombinant human alpha3beta2 nACHR stably expressed in HEK cells at 10 uM measured after 90 mins by microbeta scintillation counting method relative to control; type: cell-based
# Outline: (§1)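 Primary screen at 10 μM compound, expressed as % receptor inhibition, from at least three experiments.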
# [3] = biological target: 5-hydroxytryptamine receptor 1E (Homo sapiens) (UniProt P28566); assay: Displacement of [3H]-5-HT from recombinant human 5HT1E receptor stably expressed in HEK cell membranes at 10 uM measured after 90 mins by microbeta scintillation counting method relative to control; outline: as §1
# D2 dopamine receptor [4] = biological target: T2, D2 dopamine receptor (Homo sapiens, UniProt P14416); assay: Agonist activity at recombinant human D2 receptor expressed in CHOK1 cells assessed as induction of beta arrestin2 recruitment measured after 30 mins by coelenterazine-based beta-galactosidase reporter gene assay; type: ADME, cell-based
# T2 sequence (P14416 whole entry): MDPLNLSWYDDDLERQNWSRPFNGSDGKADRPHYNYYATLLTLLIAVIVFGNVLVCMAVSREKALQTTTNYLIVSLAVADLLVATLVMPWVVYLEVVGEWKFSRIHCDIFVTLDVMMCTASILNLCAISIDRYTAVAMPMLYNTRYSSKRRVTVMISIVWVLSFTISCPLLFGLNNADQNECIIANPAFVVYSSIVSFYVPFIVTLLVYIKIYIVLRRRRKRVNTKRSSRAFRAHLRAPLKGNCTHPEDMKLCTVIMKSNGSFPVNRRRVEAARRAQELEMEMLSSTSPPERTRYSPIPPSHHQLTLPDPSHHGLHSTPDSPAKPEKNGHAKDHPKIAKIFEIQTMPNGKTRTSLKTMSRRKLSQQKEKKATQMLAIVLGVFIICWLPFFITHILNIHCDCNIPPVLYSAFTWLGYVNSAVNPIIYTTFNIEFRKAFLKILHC
# [5] = biological target: 5-hydroxytryptamine receptor 2B (Homo sapiens, UniProt P41595); assay: Displacement of [3H]-LSD from recombinant human 5HT2B receptor stably expressed in HEK cell membranes measured after 90 mins by microbeta scintillation counting method
# [6] = biological target: Kappa-type opioid receptor (Homo sapiens) (UniProt P41145); assay: Displacement of [3H]-U69593 from KOR (unknown origin) at 10 uM after 90 mins by microbeta scintillation counting method relative to control; outline: as §1
# Chain of Kappa-type opioid receptor (Homo sapiens) (P41145 whole entry): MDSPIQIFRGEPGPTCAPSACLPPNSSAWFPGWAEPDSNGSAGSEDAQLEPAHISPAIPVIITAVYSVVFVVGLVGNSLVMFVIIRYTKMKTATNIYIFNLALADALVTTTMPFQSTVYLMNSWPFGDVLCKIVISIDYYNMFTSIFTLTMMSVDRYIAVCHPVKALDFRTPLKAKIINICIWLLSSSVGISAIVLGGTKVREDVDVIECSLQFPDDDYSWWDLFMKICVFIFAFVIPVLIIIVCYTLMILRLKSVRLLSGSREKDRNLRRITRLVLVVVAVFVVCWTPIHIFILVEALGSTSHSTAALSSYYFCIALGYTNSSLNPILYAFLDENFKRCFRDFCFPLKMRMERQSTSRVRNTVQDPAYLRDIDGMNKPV
# D(3) dopamine receptor [7] = biological target: T1, D(3) dopamine receptor; assay: Antagonist activity at recombinant human D3 receptor expressed in CHOK1 cells assessed as inhibition of dopamine-induced beta arrestin2 recruitment preincubated for 30 mins followed by dopamine addition and measured after 90 mins by coelenterazine-based beta-galactosidase reporter gene assay; type: cell-based
# [8] = biological target: Neuronal acetylcholine receptor; alpha4/beta4 (Homo sapiens) (UniProt P30926+P43681); assay: Displacement of [3H]-epibatidine from recombinant human alpha4beta4 nACHR stably expressed in HEK cells at 10 uM measured after 90 mins by microbeta scintillation counting method relative to control; type: cell-based; outline: as §1
# [9] = biological target: Delta-type opioid receptor (Homo sapiens) (UniProt P41143); assay: Displacement of [3H]-DADLE from human DOR stably expressed in HEK cell membranes at 10 uM after 90 mins by microbeta scintillation counting method relative to control; outline: as §1
# [10] = biological target: Histamine H4 receptor (Homo sapiens) (UniProt Q9H3N8); assay: Displacement of [3H]-histamine from human histamine H4 receptor stably expressed in HEKT cell membranes at 10 uM after 90 mins by microbeta scintillation counting method relative to control; outline: as §1
# [11] = biological target: Sodium-dependent dopamine transporter (Homo sapiens) (UniProt Q01959); assay: Displacement of [3H]-Win35428 from recombinant human DAT stably expressed in HEK cells at 10 uM measured after 90 mins by microbeta scintillation counting method relative to control; type: cell-based; outline: as §1
# [12] = biological target: Alpha-2C adrenergic receptor (Homo sapiens, UniProt P18825); assay: Displacement of [3H]-rauwolscine from recombinant human alpha2C adrenergic receptor stably expressed in MDCK cells measured after 90 mins by microbeta scintillation counting method; type: cell-based
# Chain of Alpha-2C adrenergic receptor (P18825 whole entry): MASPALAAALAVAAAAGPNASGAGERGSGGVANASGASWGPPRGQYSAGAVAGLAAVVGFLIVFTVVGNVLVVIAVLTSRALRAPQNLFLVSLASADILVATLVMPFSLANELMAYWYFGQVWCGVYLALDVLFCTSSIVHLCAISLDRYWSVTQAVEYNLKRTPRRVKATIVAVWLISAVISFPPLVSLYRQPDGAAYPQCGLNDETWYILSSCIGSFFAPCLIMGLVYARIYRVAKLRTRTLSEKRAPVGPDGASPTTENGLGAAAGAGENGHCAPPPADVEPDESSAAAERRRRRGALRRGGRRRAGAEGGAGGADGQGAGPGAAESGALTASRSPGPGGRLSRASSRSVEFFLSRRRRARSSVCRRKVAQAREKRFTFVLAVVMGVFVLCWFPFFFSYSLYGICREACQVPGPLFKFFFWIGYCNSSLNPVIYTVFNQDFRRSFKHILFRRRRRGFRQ
# D(3) dopamine receptor [13] = biological target: T1, D(3) dopamine receptor; assay: Agonist activity at recombinant human D3 receptor expressed in CHOK1 cells assessed as induction of beta arrestin2 recruitment measured after 30 mins by coelenterazine-based beta-galactosidase reporter gene assay; type: cell-based
# D2 dopamine receptor [14] = biological target: T2, D2 dopamine receptor; assay: Antagonist activity at recombinant human D2 receptor expressed in CHOK1 cells assessed as inhibition of quinpirole-induced beta arrestin2 recruitment preincubated for 30 mins followed by quinpirole addition and measured after 90 mins by coelenterazine-based beta-galactosidase reporter gene assay; type: cell-based
# [15] = biological target: Alpha-1A adrenergic receptor (Homo sapiens, UniProt P35348); assay: Displacement of [3H]-prazosin from recombinant human alpha1A adrenergic receptor measured after 90 mins by microbeta scintillation counting method
# Chain of Alpha-1A adrenergic receptor (P35348 whole entry): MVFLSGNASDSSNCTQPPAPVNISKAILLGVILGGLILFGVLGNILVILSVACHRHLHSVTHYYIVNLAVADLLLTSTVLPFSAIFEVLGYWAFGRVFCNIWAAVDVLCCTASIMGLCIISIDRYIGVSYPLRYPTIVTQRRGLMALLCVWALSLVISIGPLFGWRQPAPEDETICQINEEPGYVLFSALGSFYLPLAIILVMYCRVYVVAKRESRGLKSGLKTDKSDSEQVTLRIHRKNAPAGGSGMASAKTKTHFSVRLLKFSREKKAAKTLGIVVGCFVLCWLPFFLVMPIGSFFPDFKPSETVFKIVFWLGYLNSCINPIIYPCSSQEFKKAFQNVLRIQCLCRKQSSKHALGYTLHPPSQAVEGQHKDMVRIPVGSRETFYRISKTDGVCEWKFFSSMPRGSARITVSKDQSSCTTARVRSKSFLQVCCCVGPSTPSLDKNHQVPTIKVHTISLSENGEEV
# [16] = biological target: Muscarinic acetylcholine receptor M5 (Homo sapiens) (UniProt P08912); assay: Displacement of [3H]-QNB/[3H]-NMS from human muscarinic M5 receptor expressed in stable CHO cells at 10 uM after 90 mins by microbeta scintillation counting method relative to control; type: cell-based; outline: as §1
# Chain of Muscarinic acetylcholine receptor M5 (Homo sapiens) (P08912 whole entry): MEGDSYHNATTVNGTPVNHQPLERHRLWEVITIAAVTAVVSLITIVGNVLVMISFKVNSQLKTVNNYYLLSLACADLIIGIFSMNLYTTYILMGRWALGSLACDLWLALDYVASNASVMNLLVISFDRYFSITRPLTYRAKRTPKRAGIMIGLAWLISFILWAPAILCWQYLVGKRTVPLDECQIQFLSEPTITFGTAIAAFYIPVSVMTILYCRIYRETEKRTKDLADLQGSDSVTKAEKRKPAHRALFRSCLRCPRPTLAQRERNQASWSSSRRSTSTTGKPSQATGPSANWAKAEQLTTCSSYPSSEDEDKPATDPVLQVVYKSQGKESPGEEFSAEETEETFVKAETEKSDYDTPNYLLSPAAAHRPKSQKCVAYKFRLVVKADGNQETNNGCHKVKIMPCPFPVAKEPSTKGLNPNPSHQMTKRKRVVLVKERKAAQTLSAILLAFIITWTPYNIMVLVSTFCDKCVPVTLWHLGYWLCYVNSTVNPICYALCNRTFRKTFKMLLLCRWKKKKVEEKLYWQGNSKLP
# [17] = biological target: Beta-2 adrenergic receptor (Homo sapiens) (UniProt P07550); assay: Displacement of [3H]-CGP12177 from recombinant human beta2 adrenergic stably expressed in HEK Flp-In cells at 10 uM measured after 90 mins by microbeta scintillation counting method relative to control; type: cell-based; outline: as §1
# Chain of Beta-2 adrenergic receptor (Homo sapiens) (P07550 whole entry, looked up): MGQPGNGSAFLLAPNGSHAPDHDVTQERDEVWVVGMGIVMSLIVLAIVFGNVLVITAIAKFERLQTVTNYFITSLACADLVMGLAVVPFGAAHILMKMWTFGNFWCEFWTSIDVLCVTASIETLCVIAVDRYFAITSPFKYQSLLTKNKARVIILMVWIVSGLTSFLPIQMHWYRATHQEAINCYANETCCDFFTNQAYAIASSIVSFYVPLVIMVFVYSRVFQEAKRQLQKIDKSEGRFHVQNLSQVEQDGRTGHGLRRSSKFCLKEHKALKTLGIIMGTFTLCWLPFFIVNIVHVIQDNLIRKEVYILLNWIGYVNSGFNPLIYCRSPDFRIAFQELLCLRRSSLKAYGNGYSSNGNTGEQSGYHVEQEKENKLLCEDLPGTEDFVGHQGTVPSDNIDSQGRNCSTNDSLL
# [18] = biological target: GABA-A receptor; anion channel (Rattus norvegicus) (UniProt O09028+P15431+P18506+P18508+P19969+P20236+P23574+P23576+P28471+P28473+P30191+P62813+P63079+P63138+Q91ZM7+Q9ES14); assay: Displacement of [3H]-muscimol from rat brain GABAA receptor at 10 uM measured after 90 mins by microbeta scintillation counting method relative to control; outline: as §1
# [19] = biological target: Nicotinic acetylcholine receptor alpha2/beta2 (Homo sapiens) (UniProt P02708+P17787); assay: Displacement of [3H]-epibatidine from recombinant human alpha2beta2 nACHR stably expressed in HEK cells at 10 uM measured after 90 mins by microbeta scintillation counting method relative to control; type: cell-based; outline: as §1
# [20] = biological target: 5-hydroxytryptamine receptor 6 (Homo sapiens) (UniProt P50406); assay: Displacement of [3H]-LSD from recombinant human 5HT6 receptor stably expressed in HEK cell membranes at 10 uM measured after 90 mins by microbeta scintillation counting method relative to control; outline: as §1
# [21] = biological target: 5-hydroxytryptamine receptor 1D (Homo sapiens) (UniProt P28221); assay: Displacement of [3H]-5-CT from recombinant human 5HT1D receptor transiently expressed in HEKT cell membranes at 10 uM measured after 90 mins by microbeta scintillation counting method relative to control; outline: as §1
# Chain of 5-hydroxytryptamine receptor 1D (Homo sapiens) (P28221 whole entry): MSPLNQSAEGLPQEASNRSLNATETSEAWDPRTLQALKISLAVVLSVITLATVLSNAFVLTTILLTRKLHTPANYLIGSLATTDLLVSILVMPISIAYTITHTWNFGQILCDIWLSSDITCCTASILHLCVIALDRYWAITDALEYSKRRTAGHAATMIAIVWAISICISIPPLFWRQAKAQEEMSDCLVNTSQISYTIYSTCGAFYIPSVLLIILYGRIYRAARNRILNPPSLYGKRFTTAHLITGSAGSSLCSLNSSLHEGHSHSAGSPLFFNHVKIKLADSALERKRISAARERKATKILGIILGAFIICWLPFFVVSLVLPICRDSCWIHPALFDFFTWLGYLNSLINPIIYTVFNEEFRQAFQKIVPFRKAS
# [22] = biological target: Nicotinic acetylcholine receptor alpha2/beta4 (Homo sapiens) (UniProt P02708+P30926); assay: Displacement of [3H]-epibatidine from recombinant human alpha2beta4 nACHR stably expressed in HEK cells at 10 uM measured after 90 mins by microbeta scintillation counting method relative to control; type: cell-based; outline: as §1
# [23] = biological target: Beta-3 adrenergic receptor (Homo sapiens) (UniProt P13945); assay: Displacement of [3H]-CGP12177 from recombinant human beta3 adrenergic stably expressed in HEK Flp-In cells at 10 uM measured after 90 mins by microbeta scintillation counting method relative to control; type: cell-based; outline: as §1
Ki (Histamine H2 receptor) [µM],EC50 (D(1A) dopamine receptor),Ki (D(3) dopamine receptor [1]) [µM],Ki (Histamine H1 receptor) [µM],inhibition [2] [%],inhibition [3] [%],Ki [5] [µM],inhibition [6] [%],IC50 (D(3) dopamine receptor [7]) [µM],inhibition [8] [%],inhibition [9] [%],inhibition [10] [%],inhibition [11] [%],Ki [12] [µM],IC50 (D2 dopamine receptor [14]) [µM],Ki [15] [µM],inhibition [16] [%],inhibition [17] [%],inhibition [18] [%],inhibition [19] [%],SMILES,other results
0.596,Not Active,0.094,0.008,< 50,< 50,2.14,< 50,0.0414,< 50,< 50,< 50,< 50,1.56,1.62,2.18,< 50,< 50,< 50,< 50,COc1ccccc1N1CCC2(CCN(CCCSc3nnc(-c4ccccc4)n3C)CC2)CC1,EC50 (D2 dopamine receptor [4]): Not Active; EC50 (D(3) dopamine receptor [13]): Not Active; inhibition [20]: < 50%; inhibition [21]: < 50%; inhibition [22]: < 50%; inhibition [23]: < 50%
0.871,Not Active,0.006,0.04,< 50,< 50,0.042,< 50,0.0087,< 50,< 50,< 50,< 50,0.433,0.328,0.049,< 50,60,< 50,< 50,COc1ccccc1N1CCN(CCCSc2nnc(-c3ccccc3)n2C)CC1,EC50 (D2 dopamine receptor [4]; read-out: EC50): 0.254 µM; EC50 (D(3) dopamine receptor [13]; read-out: EC50): 0.167 µM; inhibition [20]: < 50%; inhibition [21]: > 50%; inhibition [22]: < 50%; inhibition [23]: < 50%
